Myeloid diff MLP = induction of myeloid progenitor differentiation, primary screen, cell-based, flow cytometry, MLPCN library. ER-HoxA9 myeloid progenitors, lysozyme-GFP differentiation. calls only at 10 µM. hit rate 1% among 360,000;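 active = normalized GFP-positive differentiation at or above the plate's own cutoff, the solvent-only control mean plus 3 SD; inconclusive = no clear call, values can overlap the other calls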;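 note: cells exposed to compound for four days before flow analysis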
HNF4A DNA FP = change in binding of human HNF4A to DNA, primary screen, biochemical, fluorescence polarization, FITC-DNA. hit rate 0.3% among 360,000. activity change, % at 10 µM. 1 h. AID 1224865, 2016. Hepatocyte nuclear factor 4-alpha (Homo sapiens), P41235; in the data active = activity change above about 30%, passing the limit was not always enough
CSN inh = inhibitors of CSN-mediated cullin deneddylation, primary screen, biochemical, fluorescence polarization, uHTS | COP9 signalosome complex subunit 5 (Homo sapiens), Q92905 | Purified CSN, SCF-Nedd8-OG deneddylation | inhibition, % at 12.5 µM | hit rate 0.38% among 360,000;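 active = pattern-corrected inhibition above about 35%, with an unprinted fluorescence ratio check between 0.5 and 1.5, limit read from the data, passing the limit was not always enough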;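 note: 0% = enzyme with substrate and 100% = substrate without enzyme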
Target sequence (Q92905 whole entry, looked up, one chain of several): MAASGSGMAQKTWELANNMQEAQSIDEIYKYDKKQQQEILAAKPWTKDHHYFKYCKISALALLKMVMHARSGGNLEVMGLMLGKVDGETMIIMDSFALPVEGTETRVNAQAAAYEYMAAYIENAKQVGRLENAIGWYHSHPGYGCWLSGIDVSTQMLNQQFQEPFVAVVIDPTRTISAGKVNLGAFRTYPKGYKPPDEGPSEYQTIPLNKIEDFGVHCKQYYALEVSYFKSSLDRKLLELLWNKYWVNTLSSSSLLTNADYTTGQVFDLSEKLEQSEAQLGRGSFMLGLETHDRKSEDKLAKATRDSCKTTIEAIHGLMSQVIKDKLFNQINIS
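Assay system: Purified human Csn5 enzyme expressed in HEK293T cells | Amount: Enzyme 0.24 nM | Measured by: Fluorescence polarization readout | Medium: Tris/NaCl/DTT buffer, pH 7.5 | Compound dosing: One concentration, 12.5 µM, 0.25% DMSO | Times: 90 min incubation of compound, enzyme and substrate at room temperature | Control set: no-enzyme wells high, enzyme-with-substrate wells low | Read-out: % inhibition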
Granule exo inh = LAMP-1 surface exposure blockers, TALL-104 cells – cell-based, flow cytometry, MLPCN library, primary screen. TALL-104 LAMP-1 surface exposure; cells stimulated with thapsigargin and PMA. inhibition, % at 10 µM. hit rate 0.66% among 360,000. AID 651702, 2012;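 active = inhibition above about 55%, limit read from the data; inconclusive = no clear call, values can overlap the other calls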
Granule exo CP1 = inhibitors of lytic granule exocytosis, confirmation, TALL-104 cells, flow cytometry, Cherry Pick01 | hit rate 11% among 1,500 | inhibition, % at 10 µM | LAMP-1 externalization; stimulated with PMA plus thapsigargin | shares compounds with Granule exo inh; in the data active = inhibition above about 60%;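 note: 0% = stimulated vehicle wells and 100% = unstimulated wells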
Active calls of the source: *; i = inactive; u = inconclusive; x = no result shown. A selection: hits, their analogues and other compounds. The true share with any hit is near 2.2%.

SMILES	Myeloid diff MLP	HNF4A DNA FP	CSN inh	Granule exo inh	Granule exo CP1
COc1ccc(S(=O)(=O)NCCSCc2ccc(Cl)cc2)cc1NC(C)=O	i	2.9	-1.9	3.4	x
CC(NC(=O)CC12CC3CC(CC(C3)C1)C2)C(=O)O (centres undefined)	i	-3.5	3.3	63.3*	-3.5
COc1ccc2nc(N(CCN(C)C)C(=O)c3ccc4ncsc4c3)sc2c1	i	2.9	-2.6	75.1*	-13.2
N#CCOC(=O)[C@H](Cc1c[nH]c2ccccc12)NS(=O)(=O)c1ccc(Cl)cc1	i	-3.9	7.3	57.1*	51.7
CCC(CC)C(=O)Nc1ccc(Sc2ccc([N+](=O)[O-])cc2)cc1	i	1.0	-4.1	55.6*	-0.5
O=C(CCCN1C(=O)/C(=C/c2ccc3c(c2)OCO3)SC1=S)Nc1ccc(C(=O)O)cc1	i	24.3	10.9	7.9	x
Cc1cnc(C(=O)OCC(=O)NCCc2ccccc2)cn1	i	3.5	1.7	109.6*	-4.3
Cc1nn(C)cc1/C=C1\SC(=S)NC1=O	i	-3.1	-0.4	2.2	x
N#Cc1ccsc1NC(=O)C1CCN(S(=O)(=O)c2cccs2)CC1	i	-5.0	-6.6	-2.7	x
CCc1cccc(NC(=O)Cn2ncn3c(cc4ccccc43)c2=O)c1	i	0.6	-4.4	-5.0	x
CC(=O)Nc1ccc(C(=O)COC(=O)C2CC2)c(F)c1	i	-4.5	-7.5	4.7	x
O=[N+]([O-])c1ccc(S(=O)(=O)NCCS(=O)(=O)N2CCN(c3ccccc3)CC2)cc1	i	-2.2	3.6	-2.4	x
Cc1oc(C)c2c(=O)ccc3c(c12)OC(N)=C(C#N)C3c1ccccc1 (centres undefined)	i	5.1	10.4	0.4	x
COc1ccc(OC)c(NC(=O)COC(=O)CN2C(=O)NC3(CCCC3)C2=O)c1	i	-1.7	-2.6	-2.5	x
CCn1c(CNC(=O)c2cccc(C)c2)nnc1SCC(=O)N1CCOCC1	i	-2.6	-1.7	4.2	x
COc1ccc(NC(=O)c2ccc(NC(=O)c3cccs3)cc2)cc1	i	1.3	3.4	-0.2	x
O=C(NCCc1c[nH]c2ccccc12)c1ccc(F)cc1F	i	-1.0	1.3	12.9	x
N#Cc1ccsc1NC(=O)CCN1CCN(C(c2ccccc2)c2ccccc2)CC1	i	-3.9	1.6	77.2*	-9.5
CCC(C)C(CO)NCCCn1cnc2c(SC)ncnc21 (centres undefined)	i	1.9	3.7	1.6	x
Cc1ccc(Nc2cc(C)c(O)c(C)c2)cc1	i	-0.5	-5.7	67.3*	18.6
CN(C)CCNC(=O)c1cccc2nc3c(ccc4ccccc43)nc12	x	-16.9	-4.8	62.1*	42.9
CCN(Cc1ccc(OC)c(COC)c1)CC1CCCN(CCc2cccc(OC)c2)C1 (centres undefined)	i	3.2	0.5	72.0*	-11.7
COc1ccc(C(=O)NCC2(c3ccccc3)CCCC2)c(OC)c1	i	4.3	-0.9	87.9*	5.6
Cc1ccc(C(=O)NCC(=O)OC2CCCCC2=O)cc1C (centres undefined)	i	-2.6	2.7	-1.9	x
CCOc1ccccc1NC(=O)C1C2CCC(O2)C1C(=O)O (centres undefined)	i	3.6	-1.1	-1.4	x
SMILES	Myeloid diff MLP	HNF4A DNA FP	CSN inh	Granule exo inh	Granule exo CP1
Cc1ccccc1N1CCN(C(=O)NCc2cccc(Cl)c2)CC1	i	-0.1	-0.6	85.6*	-4.5
CC[C@@H]1CCC[C@@H](O)[C@@H](C)C(=O)O[C@H](C)[C@@H](C)C/C=C(C)/C(OC)=C\C(=O)N(C)C([C@@H](C)CC)C(=O)N(C)[C@@H](C(C)C)C(=O)N(C)[C@@H](COC)C(=O)N2CCC[C@H]2C(=O)N(C)[C@@H](C(C)C)C(=O)N2CCC[C@H]2C(=O)O1 (some centres undefined)	u	-2.6	3.8	1.9	x
c1cc(CNc2ccc3c(c2)OCO3)ccn1	i	-11.9	-12.1	-0.2	x
COc1ccccc1N1CCN(C2CCCN(C(=O)CCN3CCCCO3)C2)CC1 (centres undefined)	i	1.4	0.0	-11.5	x
CC(=O)C[C@@H](O)CC(=O)[C@H]1OC(=O)[C@H](C)CCCCc2ccccc21	i	-2.1	-3.4	-2.8	x
Clc1ccc2nc(N3CCNCC3)nc(-c3ccccc3)c2c1	i	2.0	4.9	86.5*	58.8
Cc1cc(C)nc(SCc2ccc(C(=O)N/N=C/c3ccncc3)cc2)n1	i	0.6	1.4	-3.2	x
Nc1sccc1C(=O)c1ccc(Cl)cc1	i	13.5	15.8	81.8*	-3.1
O=C(OCC(=O)N1CCCC1)c1ccccc1C(=O)c1ccccc1	i	3.6	-2.1	2.2	x
COc1cccc(NC(=O)C2(C)CCN2Cc2ccccc2OC(F)F)c1 (centres undefined)	i	-4.5	0.1	1.1	x
Cc1cc(C)n(CCc2nc(-c3ccc(C)o3)cs2)n1	i	-1.3	9.7	68.2*	-3.2
COc1ccc(CN2CCN(C(=O)c3ccc(S(=O)(=O)NCc4ccco4)cc3)CC2)cc1	i	-0.4	0.1	-5.4	x
CN1Cc2c(N3CCOCC3)nc3sc(C(=O)c4ccc(Br)cc4)c(N)c3c2CC1(C)C	i	6.2	-0.6	60.9*	75.5*
CC(=NNC(=O)c1ccncc1)c1ccccc1O	u	-3.0	1.9	-1.7	x
Cc1cccc(C)c1OCC(O)CN(Cc1ccccc1O)C1CCCCC1 (centres undefined)	i	-1.4	3.8	57.3*	-3.5
CCOC(=O)c1c(CSc2ccccc2)n(C)c2cc(Br)c(O)c(CN(C)C)c12	i	-1.3	5.1	73.0*	106.6*
COc1ccc(C(CNC(=O)COc2ccccc2C)N2CCCCC2)cc1 (centres undefined)	i	4.0	1.1	0.6	x
C[C@H](CO)N1C[C@H](C)[C@@H](CN(C)C(=O)CCCN(C)C)OCc2cn(nn2)CCCC1=O	i	-9.1	1.5	-4.9	x
N#Cc1ccsc1NC(=O)CCc1ccccc1	i	2.5	-2.9	-0.3	x
O=C1NC[C@H](c2ccccc2)N(CCc2cccc3ccccc23)C1=O	i	3.0	6.5	2.7	x
COc1ccc2nc(C)cc(NCCN3CCOCC3)c2c1	i	2.4	-5.0	-3.3	x
CCOC(=O)N1CCN(S(=O)(=O)c2ccc(C(=O)N(CCCN(C)C)c3nc4ccc(CC)cc4s3)cc2)CC1	i	2.6	5.4	62.3*	-2.6
CSc1nc(C(C)C)ccc1CNC(=O)CC(C)c1ccccc1 (centres undefined)	i	22.6	-0.4	63.2*	-3.9

Assay outcomes from PubChem.
